Residues, ends and D or L forms follow the SMILES beside them.
How the values were obtained:
Glucagon receptor = Glucagon receptor (Homo sapiens, UniProt P47871); test: Agonist activity at human glucagon receptor expressed in HEK293 cells assessed as induction of cAMP accumulation incubated for 30 mins by HTRF assay; type: functional, cell-based
[1] = target: Glucagon-like peptide 1 receptor (Homo sapiens, UniProt P43220); test: Agonist activity at human GLP-1 receptor expressed in HEK293 cells assessed as induction of cAMP accumulation incubated for 30 mins by HTRF assay; type: functional, cell-based
Method in brief: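 HEK-293 cells stably expressing human receptor, grown in DMEM/10% FBS, frozen, thawed and washed in HBSS/20 mM HEPES/0.1% HSA; resuspended with 2 mM IBMX. 5000 cells/well incubated with peptide 30 min at room temperature; cAMP by HTRF kit, 1 h with reagents in lysis buffer, 665/620 nm fluorescence ratio.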

Glucagon-like peptide 1 receptor, sequence (P43220 whole entry): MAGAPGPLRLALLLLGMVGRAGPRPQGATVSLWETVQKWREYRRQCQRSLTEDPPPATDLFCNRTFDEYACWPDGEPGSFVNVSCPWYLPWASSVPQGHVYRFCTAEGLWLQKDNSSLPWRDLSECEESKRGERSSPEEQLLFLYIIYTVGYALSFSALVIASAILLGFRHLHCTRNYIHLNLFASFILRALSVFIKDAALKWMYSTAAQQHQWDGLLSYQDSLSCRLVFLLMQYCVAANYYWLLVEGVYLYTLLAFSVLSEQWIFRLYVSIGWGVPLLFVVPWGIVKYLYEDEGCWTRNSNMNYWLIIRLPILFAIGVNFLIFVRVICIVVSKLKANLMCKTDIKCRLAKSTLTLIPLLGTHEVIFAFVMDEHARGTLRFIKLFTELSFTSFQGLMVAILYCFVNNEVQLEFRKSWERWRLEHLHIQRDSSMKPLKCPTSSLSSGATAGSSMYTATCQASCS
Glucagon receptor, sequence (P47871 whole entry): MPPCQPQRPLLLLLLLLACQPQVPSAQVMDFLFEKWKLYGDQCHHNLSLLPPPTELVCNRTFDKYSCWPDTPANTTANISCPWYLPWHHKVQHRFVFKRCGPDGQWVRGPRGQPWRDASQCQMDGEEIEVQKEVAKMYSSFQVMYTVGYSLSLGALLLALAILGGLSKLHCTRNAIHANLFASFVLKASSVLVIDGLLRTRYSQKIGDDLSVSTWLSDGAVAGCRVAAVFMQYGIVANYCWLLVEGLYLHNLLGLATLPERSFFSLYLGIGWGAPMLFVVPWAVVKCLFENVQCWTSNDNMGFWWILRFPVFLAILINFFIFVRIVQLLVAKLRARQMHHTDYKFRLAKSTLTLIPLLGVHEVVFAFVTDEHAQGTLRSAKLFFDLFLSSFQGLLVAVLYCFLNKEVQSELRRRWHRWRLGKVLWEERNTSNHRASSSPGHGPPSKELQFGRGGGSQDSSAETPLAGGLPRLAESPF

Compound	EC50 (Glucagon receptor) [pM]	EC50 [1] [pM]
CC[C@H](C)[C@@H]1NC(=O)[C@H](Cc2ccccc2)NC(=O)[C@@H](NC(=O)[C@H](CCC(N)=O)NC(=O)[C@H](C)NC(=O)[C@H](CCCNC(=N)N)NC(=O)[C@H](CCCNC(=N)N)NC(=O)[C@H](CO)NC(=O)[C@H](CC(=O)O)NC(=O)[C@H](CCSC)NC(=O)[C@H](CCC(N)=O)NC(=O)[C@H](CCCCN)NC(=O)[C@H](CO)NC(=O)[C@H](CC(C)C)NC(=O)[C@H](CC(=O)O)NC(=O)[C@H](CO)NC(=O)[C@@H](NC(=O)[C@H](Cc2ccccc2)NC(=O)[C@@H](NC(=O)CNC(=O)[C@H](CCC(N)=O)NC(=O)[C@H](CO)NC(=O)[C@@H](N)Cc2cnc[nH]2)[C@@H](C)O)[C@@H](C)O)CSCc2cc3cc(c2)CSC[C@@H](C(=O)N2CCC[C@H]2C(=O)N2CCC[C@H]2C(=O)N2CCC[C@H]2C(=O)N[C@@H](CO)C(N)=O)NC(=O)CNC(=O)[C@H](CO)NC(=O)[C@@H](CO)NC(=O)[C@@H]2CCCN2C(=O)CNC(=O)CNC(=O)[C@H](CSC3)NC(=O)[C@H](CCCCN)NC(=O)[C@H](CC(C)C)NC(=O)[C@H](Cc2c[nH]c3ccccc23)NC(=O)[C@H](CCC(=O)O)NC1=O	578	194
CC[C@H](C)[C@H](NC(=O)[C@H](Cc1ccccc1)NC(=O)[C@H](CC(=O)O)NC(=O)[C@H](CCC(N)=O)NC(=O)[C@H](C)NC(=O)[C@H](CCCNC(=N)N)NC(=O)[C@H](CCCNC(=N)N)NC(=O)[C@H](CO)NC(=O)[C@H](CC(=O)O)NC(=O)[C@H](CCSC)NC(=O)[C@H](CCC(N)=O)NC(=O)[C@H](CCCCN)NC(=O)[C@H](CO)NC(=O)[C@H](CC(C)C)NC(=O)[C@H](CC(=O)O)NC(=O)[C@H](CO)NC(=O)[C@@H](NC(=O)[C@H](Cc1ccccc1)NC(=O)[C@@H](NC(=O)CNC(=O)[C@H](CCC(N)=O)NC(=O)[C@@H](CO)NC(=O)[C@@H](N)Cc1cnc[nH]1)[C@@H](C)O)[C@@H](C)O)C(=O)N[C@@H](CCC(=O)O)C(=O)N[C@@H](Cc1c[nH]c2ccccc12)C(=O)N[C@@H](CC(C)C)C(=O)N[C@@H](CCCCN)C(=O)N[C@H]1CCCCNC(=O)CC[C@@H](C(=O)NCC(=O)N[C@@H](C)C(=O)N2CCC[C@H]2C(=O)N2CCC[C@H]2C(=O)N2CCC[C@H]2C(=O)N[C@@H](CO)C(N)=O)NC(=O)[C@H](CO)NC(=O)[C@@H]2CCCN2C(=O)CNC(=O)CNC1=O	59.6	8.13
CC[C@H](C)[C@H](NC(=O)[C@H](Cc1ccccc1)NC(=O)[C@H](CC(=O)O)NC(=O)[C@H](CCC(N)=O)NC(=O)[C@H](C)NC(=O)[C@H](CCCNC(=N)N)NC(=O)[C@H](CCCNC(=N)N)NC(=O)[C@H](CO)NC(=O)[C@H](CC(=O)O)NC(=O)[C@H](CCSC)NC(=O)[C@H](CCC(N)=O)NC(=O)[C@H](CCCCN)NC(=O)[C@H](CO)NC(=O)[C@H](CC(C)C)NC(=O)[C@H](CC(=O)O)NC(=O)[C@H](CO)NC(=O)[C@@H](NC(=O)[C@H](Cc1ccccc1)NC(=O)[C@@H](NC(=O)CNC(=O)[C@H](CCC(N)=O)NC(=O)[C@H](CO)NC(=O)[C@@H](N)Cc1cnc[nH]1)[C@@H](C)O)[C@@H](C)O)C(=O)N[C@@H](CCC(=O)O)C(=O)N[C@@H](Cc1c[nH]c2ccccc12)C(=O)N[C@@H](CC(C)C)C(=O)N[C@@H](CCCCN)C(=O)N[C@@H](CC(N)=O)C(=O)NCC(=O)NCC(=O)N1CCC[C@H]1C(=O)N[C@@H](CO)C(=O)N[C@@H](CO)C(=O)NCC(=O)N[C@@H](C)C(=O)N1CCC[C@H]1C(=O)N1CCC[C@H]1C(=O)N1CCC[C@H]1C(=O)N[C@@H](CO)C(N)=O	28.6	18.3
CC[C@H](C)[C@@H]1NC(=O)[C@H](Cc2ccccc2)NC(=O)[C@@H](NC(=O)[C@H](CCC(N)=O)NC(=O)[C@H](C)NC(=O)[C@H](CCCNC(=N)N)NC(=O)[C@H](CCCNC(=N)N)NC(=O)[C@H](CO)NC(=O)[C@H](CC(=O)O)NC(=O)[C@H](CCSC)NC(=O)[C@H](CCC(N)=O)NC(=O)[C@H](CCCCN)NC(=O)[C@H](CO)NC(=O)[C@H](CC(C)C)NC(=O)[C@H](CC(=O)O)NC(=O)[C@H](CO)NC(=O)[C@@H](NC(=O)[C@H](Cc2ccccc2)NC(=O)[C@@H](NC(=O)CNC(=O)[C@H](CCC(N)=O)NC(=O)[C@H](CO)NC(=O)[C@@H](N)Cc2cnc[nH]2)[C@@H](C)O)[C@@H](C)O)CSCc2cccc(c2)CSC[C@@H](C(=O)N2CCC[C@H]2C(=O)N2CCC[C@H]2C(=O)N2CCC[C@H]2C(=O)N[C@@H](CO)C(N)=O)NC(=O)CNC(=O)[C@H](CO)NC(=O)[C@H](CO)NC(=O)[C@@H]2CCCN2C(=O)CNC(=O)CNC(=O)[C@H](CC(N)=O)NC(=O)[C@H](CCCCN)NC(=O)[C@H](CC(C)C)NC(=O)[C@H](Cc2c[nH]c3ccccc23)NC(=O)[C@H](CCC(=O)O)NC1=O (HELM PEPTIDE1{H.S.Q.G.T.F.T.S.D.L.S.K.Q.M.D.S.R.R.A.Q.C.F.I.E.W.L.K.N.G.G.P.S.S.G.C.P.P.P.S.[am]}|CHEM1{[c1cc(C[*:1])cc(C[*:2])c1]}$PEPTIDE1,CHEM1,21:R3-1:R1|PEPTIDE1,CHEM1,35:R3-1:R2$$$V2.0)		24.9
CC[C@H](C)[C@H](NC(=O)[C@H](Cc1ccccc1)NC(=O)[C@H](CC(=O)O)NC(=O)[C@H](CCC(N)=O)NC(=O)[C@H](C)NC(=O)[C@H](CCCNC(=N)N)NC(=O)[C@H](CCCNC(=N)N)NC(=O)[C@H](CO)NC(=O)[C@H](CC(=O)O)NC(=O)[C@@H]1CCC(=O)NCCCC[C@H](NC(=O)[C@H](CC(=O)O)NC(=O)[C@H](CO)NC(=O)[C@@H](NC(=O)[C@H](Cc2ccccc2)NC(=O)[C@@H](NC(=O)CNC(=O)[C@H](CCC(N)=O)NC(=O)[C@H](CO)NC(=O)[C@@H](N)Cc2cnc[nH]2)[C@@H](C)O)[C@@H](C)O)C(=O)N[C@@H](CO)C(=O)N[C@@H](CCCCN)C(=O)N[C@@H](CCC(N)=O)C(=O)N1)C(=O)N[C@@H](CCC(=O)O)C(=O)N[C@@H](Cc1c[nH]c2ccccc12)C(=O)N[C@@H](CC(C)C)C(=O)N[C@@H](CCCCN)C(=O)N[C@@H](CC(N)=O)C(=O)NCC(=O)NCC(=O)N1CCC[C@H]1C(=O)N[C@@H](CO)C(=O)N[C@@H](CO)C(=O)NCC(=O)N[C@@H](C)C(=O)N1CCC[C@H]1C(=O)N1CCC[C@H]1C(=O)N1CCC[C@H]1C(=O)N[C@@H](CO)C(N)=O (HELM PEPTIDE1{H.S.Q.G.T.F.T.S.D.K.S.K.Q.E.D.S.R.R.A.Q.D.F.I.E.W.L.K.N.G.G.P.S.S.G.A.P.P.P.S.[am]}$PEPTIDE1,PEPTIDE1,10:R3-14:R3$$$V2.0)		47.5
CC[C@H](C)[C@H](NC(=O)[C@H](Cc1ccccc1)NC(=O)[C@H](CC(=O)O)NC(=O)[C@H](CCC(N)=O)NC(=O)[C@H](C)NC(=O)[C@H](CCCNC(=N)N)NC(=O)[C@H](CCCNC(=N)N)NC(=O)[C@H](CO)NC(=O)[C@H](CC(=O)O)NC(=O)[C@]1(C)CCC/C=C\CCC[C@](C)(NC(=O)[C@H](CC(=O)O)NC(=O)[C@H](CO)NC(=O)[C@@H](NC(=O)[C@H](Cc2ccccc2)NC(=O)[C@@H](NC(=O)CNC(=O)[C@H](CCC(N)=O)NC(=O)[C@H](CO)NC(=O)[C@@H](N)Cc2cnc[nH]2)[C@@H](C)O)[C@@H](C)O)C(=O)N[C@@H](CO)C(=O)N[C@@H](CCCCN)C(=O)N[C@@H](CCC(N)=O)C(=O)N1)C(=O)N[C@@H](CCC(=O)O)C(=O)N[C@@H](Cc1c[nH]c2ccccc12)C(=O)N[C@@H](CC(C)C)C(=O)N[C@@H](CCCCN)C(=O)N[C@@H](CC(N)=O)C(=O)NCC(=O)NCC(=O)N1CCC[C@H]1C(=O)N[C@@H](CO)C(=O)N[C@@H](CO)C(=O)NCC(=O)N[C@@H](C)C(=O)N1CCC[C@H]1C(=O)N1CCC[C@H]1C(=O)N1CCC[C@H]1C(=O)N[C@@H](CO)C(N)=O	2.3	7.4
CC[C@H](C)[C@H](NC(=O)[C@H](Cc1ccccc1)NC(=O)[C@H](CC(=O)O)NC(=O)[C@H](CCC(N)=O)NC(=O)[C@H](C)NC(=O)[C@H](CCCNC(=N)N)NC(=O)[C@H](CCCNC(=N)N)NC(=O)[C@H](CO)NC(=O)[C@H](CC(=O)O)NC(=O)[C@H](CCSC)NC(=O)[C@H](CCC(N)=O)NC(=O)[C@H](CCCCN)NC(=O)[C@H](CO)NC(=O)[C@H](CC(C)C)NC(=O)[C@H](CC(=O)O)NC(=O)[C@H](CO)NC(=O)[C@@H](NC(=O)[C@H](Cc1ccccc1)NC(=O)[C@@H](NC(=O)CNC(=O)[C@H](CCC(N)=O)NC(=O)[C@@H](CO)NC(=O)[C@@H](N)Cc1cnc[nH]1)[C@@H](C)O)[C@@H](C)O)C(=O)N[C@@H](CCC(=O)O)C(=O)N[C@@H](Cc1c[nH]c2ccccc12)C(=O)N[C@@H](CC(C)C)C(=O)N[C@@H](CCCCN)C(=O)N[C@@H](CC(N)=O)C(=O)NCC(=O)NCC(=O)N1CCC[C@H]1C(=O)N[C@@H](CO)C(=O)N[C@@H](CO)C(=O)NCC(=O)N[C@@H](C)C(=O)N1CCC[C@H]1C(=O)N1CCC[C@H]1C(=O)N1CCC[C@H]1C(=O)N[C@@H](CO)C(N)=O	122	75.4
CC[C@H](C)[C@H](NC(=O)[C@H](Cc1ccccc1)NC(=O)[C@H](CC(=O)O)NC(=O)[C@H](CCC(N)=O)NC(=O)[C@H](C)NC(=O)[C@]1(C)CCC/C=C/CCC[C@](C)(NC(=O)[C@H](CCC(N)=O)NC(=O)[C@H](CCCCN)NC(=O)[C@H](CO)NC(=O)[C@H](CC(C)C)NC(=O)[C@H](CC(=O)O)NC(=O)[C@H](CO)NC(=O)[C@@H](NC(=O)[C@H](Cc2ccccc2)NC(=O)[C@@H](NC(=O)CNC(=O)[C@H](CCC(N)=O)NC(=O)[C@H](CO)NC(=O)[C@@H](N)Cc2cnc[nH]2)[C@@H](C)O)[C@@H](C)O)C(=O)N[C@@H](CC(=O)O)C(=O)N[C@@H](CO)C(=O)N[C@@H](CCCNC(=N)N)C(=O)N1)C(=O)N[C@@H](CCC(=O)O)C(=O)N[C@@H](Cc1c[nH]c2ccccc12)C(=O)N[C@@H](CC(C)C)C(=O)N[C@@H](CCCCN)C(=O)N[C@@H](CC(N)=O)C(=O)NCC(=O)NCC(=O)N1CCC[C@H]1C(=O)N[C@@H](CO)C(=O)N[C@@H](CO)C(=O)NCC(=O)N[C@@H](C)C(=O)N1CCC[C@H]1C(=O)N1CCC[C@H]1C(=O)N1CCC[C@H]1C(=O)N[C@@H](CO)C(N)=O	369	0.4
